Source: ChEMBL document CHEMBL3992547, “Antimicrobial activity of rhodanine-3-acetic acid derivatives” (Bioorg Med Chem, 2017)
In brackets after ≈: the same amount, converted by molar mass. Activity calls are given as the source filed them. No cut-off for these calls is given here.

Columns and labels:
[1] = Solubility of the compound in Sula's semisynthetic medium up to 1 mM; type: physicochemical
Staphylococcus aureus [2] = assay: Antibacterial activity against methicillin-resistant Staphylococcus aureus H 5996/08 incubated for 24 hrs under dark condition by microdilution broth assay; type: functional; settings: H 5996/08, 24 h
Method in brief: (§1)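 Microdilution broth method modified per M07-A07, in Mueller-Hinton broth adjusted to pH 7.4 (±0.2). Inoculum made in sterile water to 0.5 McFarland (1.5 × 10⁸ CFU/mL). Plates incubated in the dark at 35 °C in a humid atmosphere, with reads at 24 and 48 h. MIC taken as at least 95% growth reduction (IC₉₅) versus control.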

Escherichia coli [3] = assay: Antibacterial activity against Escherichia coli CCM 4517 incubated for 24 hrs under dark condition by microdilution broth assay; type: functional; settings: CCM 4517, 24 h
Method in brief: (§2)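 Broth microdilution per M07-A07, modified, in Mueller-Hinton broth adjusted to pH 7.4 (±0.2). Inoculum is prepared in sterile water to McFarland 0.5 (1.5 × 10⁸ CFU/mL). Plates are incubated in the dark at 35 °C in humid air. MIC is read after 24 and 48 h as at least 95% growth reduction versus control (IC₉₅).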

Escherichia coli [4] = assay: Antibacterial activity against Escherichia coli CCM 4517 incubated for 48 hrs under dark condition by microdilution broth assay; type: functional; settings: CCM 4517, 48 h; method in brief: as §2
[5] = system: Staphylococcus epidermidis; assay: Antibacterial activity against Staphylococcus epidermidis H 6966/08 incubated for 48 hrs under dark condition by microdilution broth assay; type: functional; settings: H 6966/08, 48 h; method in brief: as §2
Lichtheimia corymbifera = assay: Antifungal activity against Absidia corymbifera 272 after 24 to 48 hrs hrs by microdilution broth assay; type: functional
Method in brief: (§3)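 Broth microdilution per CLSI M27-A3 and M38-A2 in RPMI 1640 with glutamine, buffered to pH 7.0 with MOPS. Compounds are diluted in DMSO. Final inoculum is 5 × 10³ CFU/mL for yeasts and 0.5–5 × 10⁴ CFU/mL for moulds. Plates are incubated in the dark at 35 °C in humid air and read visually and/or at 540 nm after 24 and 48 h. MIC is ≥80% growth reduction (IC₈₀) for yeasts and ≥50% (IC₅₀) for filamentous fungi.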

Pichia kudriavzevii = assay: Antifungal activity against Candida krusei E28 after 24 to 48 hrs hrs by microdilution broth assay; type: functional; method in brief: as §3
Klebsiella pneumoniae [6] = assay: Antibacterial activity against Klebsiella pneumoniae D 11750/08 up to 500 uM incubated for 24 to 48 hrs under dark condition by microdilution broth assay; type: functional; method in brief: as §2
Klebsiella pneumoniae [7] = assay: Antibacterial activity against ESBL positive Klebsiella pneumoniae J 14368/08 up to 500 uM incubated for 24 to 48 hrs under dark condition by microdilution broth assay; type: functional; method in brief: as §2
Mycobacterium kansasii [8] = assay: Antimycobacterial activity against Mycobacterium kansasii isolate 235/80 after 21 days by micromethod; type: functional; settings: isolate 235/80, 504 h
Enterococcus [9] = assay: Antibacterial activity against Enterococcus sp. J 14365/08 incubated for 24 hrs under dark condition by microdilution broth assay; settings: J 14365/08, 24 h
[10] = system: Staphylococcus epidermidis; assay: Antibacterial activity against Staphylococcus epidermidis H 6966/08 incubated for 24 hrs under dark condition by microdilution broth assay; type: functional; settings: H 6966/08, 24 h; method in brief: as §2
[11] = system: Mycobacterium tuberculosis; assay: Antimycobacterial activity against Mycobacterium tuberculosis H37Rv 331/88 measured after 14 days by micromethod; type: functional; settings: H37Rv 331/88, 336 h
Staphylococcus aureus [12] = assay: Antibacterial activity against methicillin-resistant Staphylococcus aureus H 5996/08 incubated for 48 hrs under dark condition by microdilution broth assay; type: functional; settings: H 5996/08, 48 h; method in brief: as §1
Mycobacterium kansasii [13] = assay: Antimycobacterial activity against Mycobacterium kansasii isolate 6509/96 after 21 days by micromethod; type: functional; settings: isolate 6509/96, 504 h
Mycobacterium kansasii [14] = assay: Antimycobacterial activity against Mycobacterium kansasii isolate 6509/96 after 14 days by micromethod; type: functional; settings: isolate 6509/96, 336 h
Enterococcus [15] = assay: Antibacterial activity against Enterococcus sp. J 14365/08 incubated for 48 hrs under dark condition by microdilution broth assay; settings: J 14365/08, 48 h
[16] = system: Mycobacterium tuberculosis; assay: Antimycobacterial activity against Mycobacterium tuberculosis H37Rv 331/88 measured after 21 days by micromethod; type: functional; settings: H37Rv 331/88, 504 h
Staphylococcus aureus [17] = assay: Antibacterial activity against Staphylococcus aureus CCM 4516/08 incubated for 48 hrs under dark condition by microdilution broth assay; type: functional; settings: CCM 4516/08, 48 h; method in brief: as §2
Staphylococcus aureus [18] = assay: Antibacterial activity against Staphylococcus aureus CCM 4516/08 incubated for 24 hrs under dark condition by microdilution broth assay; type: functional; settings: CCM 4516/08, 24 h; method in brief: as §2
Mycobacterium kansasii [19] = assay: Antimycobacterial activity against Mycobacterium kansasii isolate 235/80 after 7 days by micromethod; type: functional; settings: isolate 235/80, 168 h
Mycobacterium avium [20] = assay: Antimycobacterial activity against Mycobacterium avium 330/88 measured after 14 days by micromethod; type: functional; settings: 330/88, 336 h
Mycobacterium kansasii [21] = assay: Antimycobacterial activity against Mycobacterium kansasii isolate 235/80 after 14 days by micromethod; type: functional; settings: isolate 235/80, 336 h
Mycobacterium avium [22] = assay: Antimycobacterial activity against Mycobacterium avium 330/88 measured after 21 days by micromethod; type: functional; settings: 330/88, 504 h
Mycobacterium kansasii [23] = assay: Antimycobacterial activity against Mycobacterium kansasii isolate 6509/96 after 7 days by micromethod; type: functional; settings: isolate 6509/96, 168 h
Pseudomonas aeruginosa = assay: Antibacterial activity against Pseudomonas aeruginosa CCM 1961 up to 500 uM incubated for 24 to 48 hrs under dark condition by microdilution broth assay; type: functional; method in brief: as §2

Row | SMILES | solubility [1] | MIC95 (Staphylococcus aureus [2]) | MIC95 (Escherichia coli [3]) | MIC95 (Escherichia coli [4]) | MIC95 [5] | Activity (Lichtheimia corymbifera) | Activity (Pichia kudriavzevii) | Activity (Klebsiella pneumoniae [6]) | Activity (Klebsiella pneumoniae [7]) | MIC (Mycobacterium kansasii [8]) | MIC [11] | MIC (Mycobacterium kansasii [13]) | MIC (Mycobacterium kansasii [14]) | MIC [16] | MIC (Mycobacterium kansasii [19]) | MIC (Mycobacterium avium [20]) | MIC (Mycobacterium kansasii [21]) | MIC (Mycobacterium avium [22]) | MIC (Mycobacterium kansasii [23]) | Activity (Pseudomonas aeruginosa) | further results
1 | O=C(CN1C(=O)/C(=C/c2cc(Cl)ccc2O)SC1=S)Nc1ccc(Cl)cc1 | Insoluble | 125 µM (≈ 54.9 µg/mL) | > 250 µM | > 250 µM | > 250 µM | inactive | inactive | inactive | inactive | 250 µM (≈ 110 µg/mL) | 16 µM (≈ 7.03 µg/mL) | 250 µM (≈ 110 µg/mL) | 250 µM (≈ 110 µg/mL) | 32 µM (≈ 14.1 µg/mL) | 125 µM (≈ 54.9 µg/mL) | 250 µM (≈ 110 µg/mL) | 125 µM (≈ 54.9 µg/mL) | 250 µM (≈ 110 µg/mL) | 125 µM (≈ 54.9 µg/mL) | inactive | MIC95 (Enterococcus [9]): > 250 µM; MIC95 [10]: 250 µM (≈ 110 µg/mL); MIC95 (Staphylococcus aureus [12]): > 250 µM; MIC95 (Enterococcus [15]): > 250 µM; MIC95 (Staphylococcus aureus [17]): > 250 µM; MIC95 (Staphylococcus aureus [18]): 250 µM (≈ 110 µg/mL)
2 | O=C(CN1C(=O)/C(=C/c2cc(Br)ccc2O)SC1=S)Nc1ccc(Cl)cc1 | Soluble | 500 µM (≈ 242 µg/mL) | > 500 µM | > 500 µM | 500 µM (≈ 242 µg/mL) | inactive | inactive | inactive | inactive | > 500 µM | 32 µM (≈ 15.5 µg/mL) | 500 µM (≈ 242 µg/mL) | 250 µM (≈ 121 µg/mL) | 62.5 µM (≈ 30.2 µg/mL) | 500 µM (≈ 242 µg/mL) | 500 µM (≈ 242 µg/mL) | > 500 µM | 500 µM (≈ 242 µg/mL) | 125 µM (≈ 60.5 µg/mL) | inactive | MIC95 (Enterococcus [9]): 500 µM (≈ 242 µg/mL); MIC95 [10]: 500 µM (≈ 242 µg/mL); MIC95 (Staphylococcus aureus [12]): 500 µM (≈ 242 µg/mL); MIC95 (Enterococcus [15]): 500 µM (≈ 242 µg/mL); MIC95 (Staphylococcus aureus [17]): 500 µM (≈ 242 µg/mL); MIC95 (Staphylococcus aureus [18]): 500 µM (≈ 242 µg/mL)
3 | COc1ccc(OC(=O)CN2C(=O)CSC2=S)cc1 | Soluble | > 500 µM | > 500 µM | > 500 µM | > 500 µM | inactive | inactive | inactive | inactive | 1000 µM (≈ 297 µg/mL) | 1000 µM (≈ 297 µg/mL) | 1000 µM (≈ 297 µg/mL) | 1000 µM (≈ 297 µg/mL) | 1000 µM (≈ 297 µg/mL) | 1000 µM (≈ 297 µg/mL) | 1000 µM (≈ 297 µg/mL) | 1000 µM (≈ 297 µg/mL) | 1000 µM (≈ 297 µg/mL) | 1000 µM (≈ 297 µg/mL) | inactive | MIC95 (Enterococcus [9]): 500 µM (≈ 149 µg/mL); MIC95 [10]: 500 µM (≈ 149 µg/mL); MIC95 (Staphylococcus aureus [12]): > 500 µM; MIC95 (Enterococcus [15]): > 500 µM; MIC95 (Staphylococcus aureus [17]): > 500 µM; MIC95 (Staphylococcus aureus [18]): > 500 µM
4 | O=C(CN1C(=O)CSC1=S)Nc1ccc(Cl)cc1 | Soluble | > 500 µM | > 500 µM | > 500 µM | > 500 µM | inactive | inactive | inactive | inactive | 500 µM (≈ 150 µg/mL) | 32 µM (≈ 9.63 µg/mL) | 250 µM (≈ 75.2 µg/mL) | 250 µM (≈ 75.2 µg/mL) | 62.5 µM (≈ 18.8 µg/mL) | 250 µM (≈ 75.2 µg/mL) | 1000 µM (≈ 301 µg/mL) | 500 µM (≈ 150 µg/mL) | 1000 µM (≈ 301 µg/mL) | 125 µM (≈ 37.6 µg/mL) | inactive | MIC95 (Enterococcus [9]): 500 µM (≈ 150 µg/mL); MIC95 [10]: 500 µM (≈ 150 µg/mL); MIC95 (Staphylococcus aureus [12]): > 500 µM; MIC95 (Enterococcus [15]): > 500 µM; MIC95 (Staphylococcus aureus [17]): > 500 µM; MIC95 (Staphylococcus aureus [18]): > 500 µM
5 | O=C(CN1C(=O)/C(=C/c2ccccn2)SC1=S)Nc1ccc(Cl)cc1 | Soluble | > 125 µM | > 125 µM | > 125 µM | > 125 µM | inactive | inactive | inactive | inactive | > 250 µM | > 250 µM | > 250 µM | > 250 µM | > 250 µM | > 250 µM | > 250 µM | > 250 µM | > 250 µM | > 250 µM | inactive | MIC95 (Enterococcus [9]): 125 µM (≈ 48.7 µg/mL); MIC95 [10]: > 125 µM; MIC95 (Staphylococcus aureus [12]): > 125 µM; MIC95 (Enterococcus [15]): > 125 µM; MIC95 (Staphylococcus aureus [17]): > 125 µM; MIC95 (Staphylococcus aureus [18]): > 125 µM
6 | O=C(CN1C(=O)/C(=C/c2ccccc2O)SC1=S)Nc1ccc(Cl)cc1 | Soluble | – | – | – | – | inactive | inactive | inactive | inactive | 125 µM (≈ 50.6 µg/mL) | 8 µM (≈ 3.24 µg/mL) | 125 µM (≈ 50.6 µg/mL) | 125 µM (≈ 50.6 µg/mL) | 16 µM (≈ 6.48 µg/mL) | 32 µM (≈ 13 µg/mL) | 62.5 µM (≈ 25.3 µg/mL) | 62.5 µM (≈ 25.3 µg/mL) | 125 µM (≈ 50.6 µg/mL) | 62.5 µM (≈ 25.3 µg/mL) | inactive | –
